Series [1] addresses T1, Alanine aminotransferase 1 (Rattus norvegicus) (UniProt P25409).
T1 sequence (whole entry): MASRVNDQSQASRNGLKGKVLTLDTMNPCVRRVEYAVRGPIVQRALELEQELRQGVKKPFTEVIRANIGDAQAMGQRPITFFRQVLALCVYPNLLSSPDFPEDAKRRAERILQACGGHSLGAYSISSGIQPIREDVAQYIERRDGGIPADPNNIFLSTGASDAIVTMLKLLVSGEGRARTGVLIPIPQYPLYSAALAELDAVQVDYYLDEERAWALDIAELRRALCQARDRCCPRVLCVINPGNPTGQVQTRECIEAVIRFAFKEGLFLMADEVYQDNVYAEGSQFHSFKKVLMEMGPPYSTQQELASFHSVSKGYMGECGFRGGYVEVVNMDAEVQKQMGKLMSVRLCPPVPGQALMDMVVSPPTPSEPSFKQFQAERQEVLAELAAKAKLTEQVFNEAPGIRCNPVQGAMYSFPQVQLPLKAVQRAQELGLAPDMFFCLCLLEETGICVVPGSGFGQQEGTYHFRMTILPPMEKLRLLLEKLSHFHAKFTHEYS
Nature of the series: Concentration for complete inactivation of alanine aminotransferase. Summed up:
(§1)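 Partially purified rat liver ALT (ammonium sulfate fraction from prednisolone-treated male Wistar rats, lyophilized, diluted in 0.1 M pH 7.4 potassium phosphate). Enzyme preincubated with alkaloid at pH 7.4, room temperature, 30 min. Then added to substrate (8.33×10^-2 M L-alanine, 1.67×10^-3 M 2-oxoglutarate, pH 7.4) at 30 °C. Product read by 2,4-dinitrophenylhydrazine, alkaline NaOH, A505.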

The target of series [2] is T1, Alanine aminotransferase 1 (Rattus norvegicus). Nature of the series: Inhibitory activity against alanine aminotransferase was measured. A digest of the protocol:
as §1

Series [3] can be described thus: The stability constant of adduct formation for glutathione at pH 5.69. The series is classed as ADME. Summed up:
(§2)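 Spectrophotometric measurement at 20 °C in 10-mm cells, with pH checked by meter. Aqueous solutions held 4×10^-6 M alkaloid, 4×10^-6 to 1.6×10^-2 M thiol, and 4×10^-3 M hexadecyltrimethylammonium bromide, in phosphate buffers of ionic strength 0.05. The stability constant (K) of the thiol–iminium adduct was taken at the stated pH.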

A short description of series [4]: The stability constant of adduct formation for thioethanol at pH 5.28. The series is classed as ADME. Summed up: as §2
A short description of series [5]: The stability constant of adduct formation for cysteine at pH 5.69. Format: ADME. A digest of the protocol: as §2
Series [6] in a line: The stability constant of adduct formation for cysteine at pH 5.28. Format: ADME. A digest of the protocol: as §2
Series [7] deals with T1, Alanine aminotransferase 1 (Rattus norvegicus). Nature of the series: Effect of glutathione on alanine aminotransferase inhibition by the compound at 10E-5. The settings on record: for inhibition: concentration not given here. Summed up:
(§3)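 ALT alkaloid-inhibition assay at 30 °C (L-alanine/2-oxoglutarate substrate, pH 7.4 phosphate, 2,4-dinitrophenylhydrazine read-out at 505 nm). Substrate solution contained 10^-2 M of the thiol. Percent inhibition compared against thiol-free substrate.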

Series [8] has the same target. Nature of the series: Effect of cysteine on alanine aminotransferase inhibition by the compound at 10E-5. As to conditions: for inhibition: concentration not given here. Summed up:
as §3

For series [9] the target is unchanged. As to the kind of experiment: Effect of thioethanol on alanine aminotransferase inhibition by the compound at 10E-5. As to conditions: for inhibition: concentration not given here. Summed up:
as §3

A short description of series [10]: The stability constant of adduct formation for thioethanol at pH 5.69. The series is classed as ADME. A digest of the protocol:
as §2

The nature of series [11]: The stability constant of adduct formation for glutathione at pH 5.28. The series is classed as ADME. A digest of the protocol:
as §2

The nature of series [12]: The stability constant of adduct formation for glutathione at pH 6.25. Format: ADME. A digest of the protocol: (§4)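 Thiol–alkaloid adduct stability constants measured by UV-vis spectrophotometry at 20 °C in 10-mm cells. Aqueous solutions held 4×10^-6 M alkaloid, 4×10^-6 to 1.6×10^-2 M thiol and 4×10^-3 M hexadecyltrimethylammonium bromide. Phosphate buffers of ionic strength 0.05 at the stated pH.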

Series [13] can be described thus: The stability constant of adduct formation for thioethanol at pH 5.68. Format: ADME. A digest of the protocol: as §4
The nature of series [14]: The stability constant of adduct formation for cysteine at pH 5.68. Format: ADME. Summed up: as §4
Series [15] is described as follows: The stability constant of adduct formation for glutathione at pH 5.68. The series is classed as ADME. Summed up: as §4
Series [16] is described as follows: The stability constant of adduct formation for thioethanol at pH 6.25. Format: ADME. Summed up: as §4
Series [17] in a line: The stability constant of adduct formation for cysteine at pH 6.25. Format: ADME. A digest of the protocol:
as §4

SMILES strings stand for the structures.

The values that follow come from ChEMBL document CHEMBL1121701, “Inhibition of liver alanine aminotransferase activity by some benzophenanthridine alkaloids” (J Med Chem, 1981).

`C[n+]1cc2c3c(ccc2c2ccc4cc5c(cc4c21)OCO5)OCO3` [SANGUINARIUM] showed a Concentration in series [1] of 50 µM. The compound also gave an ID50 in series [2] of 3.4 µM. The “Log K” value came out at 4.79 in series [3]; 3.77 in [4]; 3.33 in [5]; 2.97 in series [6]; 4.01 in [10]; 4.64 in [11]. Further, the Protection in series [7] is 81%; in [8] it was 5%; in series [9], 75%. In addition, the inhibition in series [7] turned out to be 15%; in [8] it was 74%; in series [9], 20%.

As for `COc1ccc2c(c[n+](C)c3c4cc5c(cc4ccc23)OCO5)c1OC.[Cl-]` [CHELERYTHRINE CHLORIDE], the “Log K” value in series [12] worked out at 4.39; in series [13] it was 3.46; in series [14], 2.74; in [15], 4.39; in [16] it was 4.05; in [17], 3.09. For the same compound, the Concentration in series [1] stood at 30 µM. Moreover, in series [2], the ID50 came to 4 µM. For the same compound, the Protection was 70% in [7], 5% in [8] and 55% in [9]. Also, the inhibition in series [7] came to 13%; in [8], 40%; in series [9], 23%.

One may read the inhibition as the relative decrease from the control value, in per cent. The low end stands for a response near the control, the high end for a response far below the control.
